Laboratory results: ChEMBL document CHEMBL1138748, “A prodrug approach toward the development of water soluble fluoroquinolones and structure--activity relationships of quinoline-3-carboxylic acids” (2004)
Values after ≈ are worked out from the molar mass of the structure shown.

Assays:
Format in all cases: functional
Staphylococcus aureus [1] = assay: Antibacterial activity against Staphylococcus aureus strain 29213
Outline: (§1)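 Broth microdilution MIC run to NCCLS standards: serial 2-fold dilutions in cation-adjusted Mueller–Hinton broth, inoculum ~5 × 10^5 CFU/mL, incubated 35 °C for 18–24 h. Trays were read by eye, and the MIC was taken as the lowest concentration giving complete growth inhibition (no visible turbidity).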

Escherichia coli [2] = assay: Antibacterial activity against Escherichia coli strain 25922; outline: as §1
Enterococcus faecalis [3] = assay: Antibacterial activity against Enterococcus faecalis strain 29212; outline: as §1
Pseudomonas aeruginosa [4] = assay: Antibacterial activity against Pseudomonas aeruginosa strain 27853; outline: as §1
Staphylococcus aureus [5] = assay: Antibacterial activity against Staphylococcus aureus strain St au 33591 MRSA; outline: as §1
Staphylococcus aureus [6] = assay: Antibacterial activity against Staphylococcus aureus strain St au 29213; outline: as §1
Staphylococcus aureus [7] = assay: Antibacterial activity against methicillin susceptible Staphylococcus aureus
Outline: (§2)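 Broth microdilution per NCCLS standards: serial 2-fold dilutions in cation-adjusted Mueller–Hinton broth, inoculum ~5 × 10^5 CFU/mL, 35 °C for 18–24 h, visual read; MIC = lowest concentration giving complete growth inhibition (no visible turbidity). Reference strains, e.g. S. aureus 29213 (susceptible) and 33591 (MRSA).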

Staphylococcus aureus [8] = assay: Antibacterial activity against methicillin resistant Staphylococcus aureus; outline: as §2
Pseudomonas aeruginosa [9] = assay: Antibacterial activity against Pseudomonas aeruginosa; outline: as §1
Enterococcus faecalis [10] = assay: Antibacterial activity against Enterococcus faecalis; outline: as §1
Escherichia coli [11] = assay: Antibacterial activity against Escherichia coli; outline: as §1

Row | MIC (Staphylococcus aureus [1]) [µg/mL] | SMILES | MIC (Escherichia coli [2]) [µg/mL] | MIC (Enterococcus faecalis [3]) [µg/mL] | MIC (Pseudomonas aeruginosa [4]) [µg/mL] | MIC (Staphylococcus aureus [5]) [µg/mL] | MIC (Staphylococcus aureus [6]) [µg/mL] | MIC (Staphylococcus aureus [7]) [µg/mL] | MIC (Staphylococcus aureus [8]) [µg/mL] | MIC (Pseudomonas aeruginosa [9]) [µg/mL] | MIC (Enterococcus faecalis [10]) [µg/mL] | MIC (Escherichia coli [11]) [µg/mL]
1 | 0.78 (≈ 2.03 µM) | O=C(O)c1cn(-c2ccc(O)cc2)c2cc(N3CCNCC3)c(F)cc2c1=O | 0.4 (≈ 1.04 µM) | 6.25 (≈ 16.3 µM) | 1.56 (≈ 4.07 µM) | 0.4 (≈ 1.04 µM) | – | – | – | – | – | –
2 | – | CN1CCN(c2cc3c(cc2F)c(=O)c(C(=O)O)cn3-c2ccc(O)cc2)CC1 | < 0.05 | 0.78 (≈ 1.96 µM) | 0.78 (≈ 1.96 µM) | 0.2 (≈ 0.503 µM) | 0.1 (≈ 0.252 µM) | 0.1 (≈ 0.252 µM) | 0.1 (≈ 0.252 µM) | 0.78 (≈ 1.96 µM) | 0.78 (≈ 1.96 µM) | 0.05 (≈ 0.126 µM)
3 | – | CN1CCN(c2cc3c(cc2F)c(=O)c(C(=O)O)cn3-c2ccc(OP(=O)(O)O)cc2)CC1 | – | – | – | – | – | 1.56 (≈ 3.27 µM) | 0.78 (≈ 1.63 µM) | 50 (≈ 105 µM) | 25 (≈ 52.4 µM) | 0.2 (≈ 0.419 µM)
4 | – | O=C(O)c1cn(C2CC2)c2cc(N3CCNCC3)c(F)cc2c1=O [CIPROFLOXACIN] | – | – | – | – | – | 0.25 (≈ 0.754 µM) | 0.5 (≈ 1.51 µM) | – | 1 (≈ 3.02 µM) | –
